Experimental data from different studies.
Protocols differ between the studies behind these lines.
Target: Mitogen-activated protein kinase 6 (MAPK6, Homo sapiens, UniProt Q16659)

CN(C)c1ncnc(-c2ccc3nc(Nc4cc(CN5CCN(C(=O)CC(F)(F)F)CC5)ccn4)[nH]c3c2)c1Cl  remaining binding (cell-free assay, competition with immobilised ligand; 1 µM): 100%
CNC(=O)[C@@H]1CC[C@@H](n2c(-c3ccc4cnccc4c3)nc3ccc(C(=O)NCc4cccc(C(N)=O)c4)cc32)C1  remaining binding (binding, competition with immobilised ligand; 1 µM): 100%
CN(CCCC(F)(F)F)c1nccc(-c2cnn3ncccc23)n1  remaining binding (binding; 1 µM): 90%
C=CC(=O)N1CCC(C(=O)NCC(=O)N2CCN(c3nc(-c4cnc(N)nc4C(F)F)nc(N4CCOCC4)n3)CC2)CC1  remaining binding (binding, competition with immobilised ligand; 1 µM): 96%
N#CC1(c2ccccn2)CCN(Cc2cc(C(=O)N3CCCC3)c(=O)n3ccccc23)CC1  remaining binding (cell-free assay, competition with immobilised ligand; 1 µM): 79%
C[C@@H](c1ccc(-n2cnc3c(N)ncnc32)cc1)N1CCc2nn(C)c(Cc3ccccc3)c2C1=O  remaining binding (binding, competition with immobilised ligand; 0.1 µM): 93%
COc1ccnn2ncc(-c3ccnc(N(C)C)n3)c12  remaining binding (binding; 1 µM): 85%
Cn1nc(C(=O)NCc2ccc(C(=O)O)cc2)cc1-c1ccc2[nH]ccc2c1  remaining binding (cell-free assay, competition with immobilised ligand; 0.1 µM): 100%
N[C@H]1CCN(c2nccc(-c3cnn4ncccc34)n2)C1  remaining binding (binding; 1 µM): 98%
CCCOc1ccc([C@H]2[C@H](C(=O)O)[C@@H](c3ccc4c(c3)OCO4)CN2CC(=O)Nc2c(CC)cccc2CC)cc1  remaining binding (cell-free assay, competition with immobilised ligand; 1 µM): 92%
O=C(NCCCN1CCOCC1)c1ccc(Nc2ncc(Cl)c(-c3ccc(Cl)s3)n2)cc1  remaining binding (binding, competition with immobilised ligand; 1 µM): 0.05%
Cc1cnn2ncc(-c3ccnc(N(C)C)n3)c2c1  remaining binding (binding; 1 µM): 98%
COc1ncc2cc3ccccc3nc2c1C#N  remaining binding (cell-free assay, competition with immobilised ligand; 5 µM): 90%
O=C(NCCCN1CCOCC1)c1ccc(Nc2nccc(-c3cc4ccccc4s3)n2)cc1  remaining binding (binding, competition with immobilised ligand; 1 µM): 48%
C[C@H]1CCN(c2nccc(-c3cnn4ncccc34)n2)C1  remaining binding (binding; 1 µM): 83%
Cc1cnc(Nc2ccc(C(=O)N3CCC(N4CCCC4)CC3)cc2)nc1-c1cc2ccccc2s1  remaining binding (binding, competition with immobilised ligand; 1 µM): 0.1%
CN(C(=O)c1ccccc1)c1cc(N(C)c2ccc3c(c2)CCc2ccc(C(=O)NCCN4CCOCC4)cc2C3=O)ccc1F  remaining binding (cell-free assay, competition with immobilised ligand; 1 µM): 100%
COc1cnc(Nc2cccc(S(N)(=O)=O)c2)nc1N1CCN(c2ccccc2)C(=O)C1  remaining binding (binding, competition with immobilised ligand; 1 µM): 100%
Cc1nc(C2CCN(C(=O)c3ccc(OC(F)(F)F)cc3N)CC2)c2ncc(N3CCN(C)CC3)cc2n1  remaining binding (cell-free assay, competition with immobilised ligand; 1 µM): 100%
O=C(NCC1CCOCC1)c1n[nH]cc1NC(=O)c1c(F)cccc1F  remaining binding (binding, competition with immobilised ligand; 1 µM): 86%
CS(=O)(=O)N1CCCC(NC(=O)[C@H](CCC2CCCCC2)NC(=O)c2ccc(CNC(=O)c3cnc4ccccn34)cc2)C1 (stereo partly shown)  remaining binding (cell-free assay, competition with immobilised ligand; 0.1 µM): 96%
c1cnn2ncc(-c3ccnc(N4CCC45COC5)n3)c2c1  remaining binding (binding; 1 µM): 92%
